These results are taken from ChEMBL document CHEMBL1177786, “Synthesis of novel beta-carbolines with efficient DNA-binding capacity and potent cytotoxicity” (Bioorg Med Chem Lett, 2010).

Usually IC50 stands for the concentration that inhibits the measured activity by half. High values mean weaker potency in that assay, low ones greater potency in that assay. One may read the ΔTm as the shift of the melting midpoint relative to a reference.

The test system of one assay is A-375. The assay is described as follows: Cytotoxicity against human A375 cells by MTT assay. Format: functional, cell-based. Put shortly: (§1)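 MTT assay in human tumour lines. IC50 is the compound concentration giving a 50% drop in optical density relative to untreated cells. Values are means of three independent determinations.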
Another assay relates to 786-0. Put plainly: Cytotoxicity against human 786-0 cells by MTT assay. Format: functional, cell-based. The gist of the method: as §1
A general note: Tetrazolium assays rely on reduction of a dye to a coloured formazan, in cell work by metabolically active cells.

Another assay concerns HT-29. Put plainly: Cytotoxicity against human HT-29 cells by MTT assay. Format: functional, cell-based. Put shortly:
as §1

For the next assay, the system named is 769-P. The assay is described as follows: Cytotoxicity against human 769-P cells by MTT assay. Format: functional, cell-based. The gist of the method:
as §1

Assay [1] can be described thus: Cytotoxicity against human BCG823 cells by MTT assay. It counts as functional, cell-based. The gist of the method: as §1
In another assay the test system is MCF7. The assay is described as follows: Cytotoxicity against human MCF7 cells by MTT assay. Format: functional, cell-based. Put shortly: as §1
The next assay relates to OS-RC-2. The assay is described as follows: Cytotoxicity against human OS-RC2 cells by MTT assay. It counts as functional, cell-based. Put shortly: as §1
The test system of a further assay is CWR22R. The assay is described as follows: Cytotoxicity against human 22Rv1 cells by MTT assay. It counts as functional, cell-based. Put shortly: as §1
The next assay deals with KB. The assay is described as follows: Cytotoxicity against human KB cells by MTT assay. It counts as functional, cell-based. Put shortly:
as §1

In another assay the test system is HepG2. The assay is described as follows: Cytotoxicity against human HepG2 cells by MTT assay. Format: functional, cell-based. Put shortly: as §1
A further assay concerns Calf thymus DNA. The assay is described as follows: Binding affinity to calf thymus DNA assessed as change in melting temperature at drug/DNA ratio 0.2 at pH 7.4. The following applies: Bos taurus. It counts as nucleic-acid assay. The gist of the method:
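Thermal denaturation of calf thymus DNA in PE buffer (1 mM Na₂HPO₄, 0.1 mM EDTA, pH 7.4), drug/DNA ratio 0.2; ΔTm taken as Tm of drug–DNA complex minus Tm of DNA alone.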

Counter-ions that a name gives are not always drawn. Where only a bound is given, the exact number is not on record here.

In the case of `CCN(CC)CCCNCc1cc2c3ccccc3n(Cc3cccc(Cl)c3)c2cn1`, the concentration for half-maximal inhibition (IC50) was 14.7 µM in the assay on A-375; 13 µM with 786-0; 9.3 µM in the assay with HT-29; 14.3 µM in the assay on 769-P; 8.1 µM in [1]; 17.4 µM in the assay on MCF7. Also, the IC50 worked out at 8 µM in the assay with OS-RC-2, 8.4 µM with CWR22R, 7.8 µM in the assay on KB and 11.7 µM in the assay on HepG2.

On to `CCN(CC)CCNCc1cc2c3ccccc3n(Cc3cccc(Cl)c3)c2cn1`, for which the IC50 with A-375 stood at 22.7 µM; in the assay on 786-0, 47.6 µM; with HT-29, 19.7 µM; in the assay on 769-P it was 19.3 µM; in assay [1], 37.9 µM; in the assay with MCF7, 42.2 µM. In addition, the IC50 in the assay on OS-RC-2 is 52.3 µM; with CWR22R, 58.5 µM; in the assay with KB, 21.6 µM; in the assay with HepG2, 17.7 µM.

Regarding `CCN(CC)CCNCc1cc2c3ccccc3n(CCCc3ccccc3)c2cn1`, the IC50 in the assay on A-375 was found to be 5.9 µM; in the assay with 786-0 it was 11.2 µM; in the assay on HT-29, 4.2 µM; in the assay with 769-P, 7.3 µM; in [1] it was 14.2 µM; in the assay on MCF7, 27.7 µM. Further, the IC50 with OS-RC-2 worked out at 43.9 µM; in the assay on CWR22R it was 8.2 µM; in the assay with KB, 9.7 µM; in the assay with HepG2 it was 7.2 µM.

For the compound `CCN(CC)CCNCc1cc2c3ccccc3n(Cc3ccccc3)c2cn1`, the half-maximal inhibitory concentration (IC50) with A-375 was 39.1 µM; in the assay with 786-0, 14.4 µM; in the assay on HT-29, 5.2 µM; in the assay on 769-P, 2 µM; in assay [1] it was 9.7 µM; in the assay with MCF7 it was 68.1 µM. For the same compound, the IC50 in the assay with OS-RC-2 was more than 100 µM; in the assay on CWR22R it was 15.9 µM; in the assay with KB, 8.2 µM; in the assay on HepG2, 13.1 µM.

For `CC(=O)O[C@H]1C(=O)[C@@]2(C)[C@H]([C@H](OC(=O)c3ccccc3)[C@]3(O)C[C@H](OC(=O)[C@H](O)[C@@H](NC(=O)c4ccccc4)c4ccccc4)C(C)=C1C3(C)C)[C@]1(OC(C)=O)CO[C@@H]1C[C@@H]2O` [PACLITAXEL], the concentration for half-maximal inhibition (IC50) was less than 0.08 µM in the assay on 786-0; 0.38 µM in the assay with HT-29; 1.5 µM in [1]; 1.3 µM in the assay on MCF7; less than 0.08 µM in the assay on OS-RC-2; 0.08 µM in the assay on CWR22R. Besides, the values for the 50% inhibitory concentration (IC50) in the assay with KB and in the assay with HepG2 were 0.08 µM and less than 0.08 µM, respectively.

Consider `CCCCn1c2ccccc2c2cc(CNCCCCN(CC)CC)ncc21`, for which the IC50 came out at 15.2 µM in the assay with A-375; 14.1 µM in the assay on 786-0; 27.4 µM in the assay with HT-29; 8 µM in the assay with 769-P; 23.4 µM in assay [1]; 23.4 µM with MCF7. In addition, the IC50 stood at 71.7 µM in the assay with OS-RC-2, 13.5 µM in the assay with CWR22R, 10.2 µM with KB and 8 µM with HepG2.

As for `CCN(CC)CCNCc1cc2c3ccccc3n(Cc3ccc(F)cc3)c2cn1`, the half-maximal inhibitory concentration (IC50) with A-375 worked out at 35 µM; in the assay with 786-0, 13.1 µM; with HT-29, 36.2 µM; in the assay on 769-P it was 8.8 µM; in assay [1] it was 10.9 µM; in the assay on MCF7, 43.6 µM. The IC50 in the assay on OS-RC-2 was found to be 93.6 µM; with CWR22R, 9 µM; with KB, 37.1 µM; in the assay with HepG2, 9.1 µM.

`CCN(CC)CCCCNCc1cc2c3ccccc3n(C)c2cn1`: the IC50 with A-375 is more than 100 µM; with 786-0 it was more than 100 µM; with HT-29, 33.1 µM; in the assay on 769-P, more than 100 µM; in assay [1] it was more than 100 µM; in the assay with MCF7 it was more than 100 µM. Besides, the IC50 with OS-RC-2 is more than 100 µM; in the assay with CWR22R it was more than 100 µM; in the assay with KB, 70.6 µM; in the assay on HepG2, more than 100 µM.

Take `CCN(CC)CCCNCc1cc2c3ccccc3n(Cc3ccc(F)cc3)c2cn1`: the 50% inhibitory concentration (IC50) in the assay with A-375 came out at 13.7 µM; with 786-0, 6.1 µM; with HT-29 it was 10.2 µM; in the assay on 769-P, 8.5 µM; in assay [1], 2.6 µM; in the assay with MCF7 it was 31.8 µM. The IC50 in the assay on OS-RC-2 is 13.6 µM; in the assay on CWR22R, 3.6 µM; in the assay on KB, 33.1 µM; in the assay on HepG2 it was 8 µM.

In the case of `CCN(CC)CCCNCc1cc2c3ccccc3n(C)c2cn1`, the IC50 was more than 100 µM in the assay with A-375; 87.6 µM with 786-0; 35.7 µM in the assay with HT-29; more than 100 µM with 769-P; more than 100 µM in assay [1]; more than 100 µM in the assay on MCF7. Moreover, the IC50 was more than 100 µM in the assay on OS-RC-2, more than 100 µM in the assay on CWR22R, 59.7 µM in the assay on KB and 96.1 µM in the assay on HepG2. Besides, the ΔTm with Calf thymus DNA turned out to be 24.5 °C.

Consider `CCCCn1c2ccccc2c2cc(CNCCN(CC)CC)ncc21`, for which the half-maximal inhibitory concentration (IC50) amounted to 75.9 µM in the assay with A-375; 37.6 µM in the assay with 786-0; 7.8 µM in the assay with HT-29; 7.4 µM in the assay with 769-P; 20.2 µM in assay [1]; 92.8 µM with MCF7. Also, the IC50 was more than 100 µM in the assay with OS-RC-2, 25.7 µM with CWR22R, 13.7 µM in the assay with KB and 10.1 µM with HepG2.

For `COc1cccc2c1C(=O)c1c(O)c3c(c(O)c1C2=O)C[C@@](O)(C(=O)CO)C[C@@H]3O[C@H]1C[C@H](N)[C@H](O)[C@H](C)O1` [DOXORUBICIN HYDROCHLORIDE], the IC50 in the assay with A-375 is 17.2 µM; with 786-0 it was 3.1 µM; in the assay on HT-29 it was 4.2 µM; in the assay with 769-P, 11.5 µM; in assay [1], less than 1 µM; in the assay with OS-RC-2, less than 1 µM. Besides, the 50% inhibitory concentration (IC50) was less than 1 µM in the assay on CWR22R, 0.6 µM with KB and 1 µM in the assay with HepG2.

On to `CCN(CC)CCCCNCc1cc2c3ccccc3n(Cc3cccc(Cl)c3)c2cn1`, for which the half-maximal inhibitory concentration (IC50) in the assay on A-375 is 12.6 µM; with 786-0, 19.4 µM; in the assay with HT-29, 12.2 µM; with 769-P, 8.2 µM; in [1], 9.8 µM; in the assay with MCF7, 19.8 µM. For the same compound, the half-inhibitory concentration (IC50) with OS-RC-2 was 6.7 µM; in the assay with CWR22R, 8.6 µM; in the assay on KB it was 4.2 µM; in the assay on HepG2, 10.8 µM.

`CCN(CC)CCCCNCc1cc2c3ccccc3n(CCCc3ccccc3)c2cn1`: the concentration for half-maximal inhibition (IC50) came out at 5.8 µM in the assay with A-375; 9.2 µM in the assay with 786-0; 6.4 µM with HT-29; 10.9 µM in the assay on 769-P; 8.8 µM in assay [1]; 9.1 µM in the assay on MCF7. Besides, the IC50 in the assay with OS-RC-2 came out at 27.7 µM; in the assay with CWR22R it was 7.6 µM; in the assay with KB it was 6.1 µM; in the assay on HepG2 it was 3.4 µM.

As to `CCN(CC)CCCCNCc1cc2c3ccccc3n(Cc3ccccc3)c2cn1`, the IC50 in the assay on A-375 amounted to 16.2 µM; in the assay on 786-0, 6.2 µM; with HT-29, 27 µM; in the assay on 769-P, 31 µM; in [1], 29.3 µM; in the assay with MCF7, 13.4 µM. The half-maximal inhibitory concentration (IC50) is 55 µM with OS-RC-2, 8.9 µM in the assay on CWR22R, 8.2 µM in the assay on KB and 3 µM with HepG2.

As for `CCCCn1c2ccccc2c2cc(CNCCCN(CC)CC)ncc21`, the half-maximal inhibitory concentration (IC50) in the assay with A-375 was found to be 44.2 µM; with 786-0 it was 19.5 µM; in the assay on HT-29, 2.6 µM; in the assay with 769-P, 2.2 µM; in assay [1], 5.9 µM; with MCF7 it was 64.2 µM. The half-maximal inhibitory concentration (IC50) with OS-RC-2 came out at 35.7 µM; in the assay with CWR22R, 8.8 µM; with KB, 6.2 µM; with HepG2, 4.6 µM. Moreover, the thermal shift (ΔTm) in the assay with Calf thymus DNA was 20.6 °C.

In the case of `CCN(CC)CCNCc1cc2c3ccccc3n(C)c2cn1`, the IC50 in the assay on A-375 is more than 100 µM; in the assay with 786-0 it was more than 100 µM; in the assay with HT-29, 41.1 µM; in the assay on 769-P it was more than 100 µM; in [1], 75.7 µM; in the assay with MCF7 it was more than 100 µM. The half-inhibitory concentration (IC50) in the assay on OS-RC-2, in the assay with CWR22R, in the assay on KB and in the assay with HepG2 was more than 100 µM throughout.

`CCN(CC)CCCNCc1cc2c3ccccc3n(Cc3ccccc3)c2cn1`: the IC50 with A-375 stood at 17.5 µM; in the assay on 786-0 it was 6.4 µM; in the assay on HT-29, 3.7 µM; in the assay on 769-P it was 1.5 µM; in [1] it was 2.8 µM; in the assay with MCF7 it was 32.5 µM. In addition, the concentration for half-maximal inhibition (IC50) with OS-RC-2 came out at 14.5 µM; in the assay with CWR22R it was 7.3 µM; in the assay with KB, 4.9 µM; in the assay on HepG2 it was 4.4 µM. The ΔTm in the assay on Calf thymus DNA was found to be 15.6 °C.

For `CCN(CC)CCCCNCc1cc2c3ccccc3n(Cc3ccc(F)cc3)c2cn1`, the IC50 in the assay on A-375 was found to be 6.5 µM; with 786-0, 5.8 µM; with HT-29, 10.1 µM; in the assay on 769-P, 2.9 µM; in [1] it was 9.4 µM; in the assay with MCF7, 20.2 µM. The half-inhibitory concentration (IC50) with OS-RC-2 was determined as 31.7 µM; with CWR22R, 9.6 µM; with KB, 6.5 µM; in the assay on HepG2 it was 2.5 µM.
